For 29 compounds, IC50 results are on record in ChEMBL document CHEMBL1765003, “Discovery of (1S,2R,3R)-2,3-dimethyl-2-phenyl-1-sulfamidocyclopropanecarboxylates: novel and highly selective aggrecanase inhibitors” (J Med Chem, 2011).

The structures appear in SMILES notation. pIC50: −log10 of the molar value.

The target in experiment [1] is Matrix metalloproteinase-14 (Homo sapiens, UniProt P50281). Description: Inhibition of human recombinant MMP14 after 60 mins by fluorescence plate reader. Summed up: (§1)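 Recombinant human enzyme at 20 ng/mL with 10 μM MOCAc-Lys-Pro-Leu-Gly-Leu-A2pr(Dnp)-Ala-Arg-NH₂, in 100 mM Tris-HCl pH 7.5, 150 mM NaCl, 10 mM CaCl₂, 0.05% Brij-35. Enzyme pretreated with inhibitor for 15 min at 25 °C, then substrate added. Fluorescence (ex 325, em 405 nm) read at 60 min. IC50 taken from three points in the linear range; mean of ≥2 determinations.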

The target in experiment [2] is T1, A disintegrin and metalloproteinase with thrombospondin motifs 5 (Homo sapiens, UniProt Q9UNA0).
T1 sequence (Q9UNA0 whole entry): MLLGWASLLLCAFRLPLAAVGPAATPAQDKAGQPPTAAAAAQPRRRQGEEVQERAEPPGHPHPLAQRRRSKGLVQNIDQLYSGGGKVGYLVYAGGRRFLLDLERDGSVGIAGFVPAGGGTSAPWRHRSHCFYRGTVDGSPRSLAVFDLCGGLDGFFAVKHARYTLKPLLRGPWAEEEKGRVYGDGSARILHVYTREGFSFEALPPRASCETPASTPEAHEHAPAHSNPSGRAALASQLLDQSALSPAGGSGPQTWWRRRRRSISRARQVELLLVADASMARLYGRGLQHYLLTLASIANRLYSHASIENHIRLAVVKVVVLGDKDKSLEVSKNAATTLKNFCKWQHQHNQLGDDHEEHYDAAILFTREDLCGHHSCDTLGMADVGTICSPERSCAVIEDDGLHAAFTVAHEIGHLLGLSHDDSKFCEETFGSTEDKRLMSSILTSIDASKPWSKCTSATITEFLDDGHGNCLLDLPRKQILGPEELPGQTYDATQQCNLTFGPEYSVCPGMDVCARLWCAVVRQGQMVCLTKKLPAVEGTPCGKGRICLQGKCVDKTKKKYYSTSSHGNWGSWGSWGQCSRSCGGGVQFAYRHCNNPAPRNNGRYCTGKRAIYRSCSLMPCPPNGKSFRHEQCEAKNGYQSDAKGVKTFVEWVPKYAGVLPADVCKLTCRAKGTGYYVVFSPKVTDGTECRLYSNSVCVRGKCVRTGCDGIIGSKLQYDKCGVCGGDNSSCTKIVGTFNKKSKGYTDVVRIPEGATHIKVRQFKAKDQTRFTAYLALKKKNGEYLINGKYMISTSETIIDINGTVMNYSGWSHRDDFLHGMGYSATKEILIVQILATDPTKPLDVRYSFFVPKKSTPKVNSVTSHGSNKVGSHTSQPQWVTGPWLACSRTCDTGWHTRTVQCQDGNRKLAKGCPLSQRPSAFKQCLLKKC
Description: Inhibition of human recombinant aggrecanase 2 after 150 mins by fluorescence plate reader.

Experiment [3] has as its target Disintegrin and metalloproteinase domain-containing protein 17 (Homo sapiens, UniProt P78536). The experiment is described as follows: Inhibition of human recombinant TACE after 60 mins by fluorescence plate reader. Summed up: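 rh-TACE at 80 ng/mL with 10 μM MCA-Pro-Leu-Ala-Gln-Ala-Val-Dpa-Arg-Ser-Ser-Ser-Arg-NH₂, in 100 mM Tris-HCl pH 7.5, 150 mM NaCl, 10 mM CaCl₂, 0.05% Brij-35. Inhibitor preincubated for 15 min at 25 °C. Fluorescence (ex 325/em 405 nm) read at 60 min. IC50 from three linear-range points; mean of ≥2.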

The target in the next experiment is T2, Interstitial collagenase (Homo sapiens, UniProt P03956).
T2 sequence (P03956 whole entry): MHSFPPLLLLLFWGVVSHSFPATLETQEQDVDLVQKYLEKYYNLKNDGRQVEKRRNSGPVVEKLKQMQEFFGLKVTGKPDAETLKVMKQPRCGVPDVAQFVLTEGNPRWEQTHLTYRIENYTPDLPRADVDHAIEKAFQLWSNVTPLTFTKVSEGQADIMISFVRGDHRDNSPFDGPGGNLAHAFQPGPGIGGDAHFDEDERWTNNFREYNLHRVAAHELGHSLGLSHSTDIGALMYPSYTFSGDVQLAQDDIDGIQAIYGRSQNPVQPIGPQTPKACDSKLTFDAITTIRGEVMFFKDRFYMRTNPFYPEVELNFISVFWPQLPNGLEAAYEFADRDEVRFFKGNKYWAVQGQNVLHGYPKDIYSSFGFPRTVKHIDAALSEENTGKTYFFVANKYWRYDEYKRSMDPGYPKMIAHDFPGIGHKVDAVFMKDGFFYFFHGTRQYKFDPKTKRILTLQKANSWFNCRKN
The experiment is described as follows: Inhibition of human recombinant MMP1 after 60 mins by fluorescence plate reader. Summed up:
as §1

Sequence of Disintegrin and metalloproteinase domain-containing protein 17 (P78536 whole entry, the tested form may be a part): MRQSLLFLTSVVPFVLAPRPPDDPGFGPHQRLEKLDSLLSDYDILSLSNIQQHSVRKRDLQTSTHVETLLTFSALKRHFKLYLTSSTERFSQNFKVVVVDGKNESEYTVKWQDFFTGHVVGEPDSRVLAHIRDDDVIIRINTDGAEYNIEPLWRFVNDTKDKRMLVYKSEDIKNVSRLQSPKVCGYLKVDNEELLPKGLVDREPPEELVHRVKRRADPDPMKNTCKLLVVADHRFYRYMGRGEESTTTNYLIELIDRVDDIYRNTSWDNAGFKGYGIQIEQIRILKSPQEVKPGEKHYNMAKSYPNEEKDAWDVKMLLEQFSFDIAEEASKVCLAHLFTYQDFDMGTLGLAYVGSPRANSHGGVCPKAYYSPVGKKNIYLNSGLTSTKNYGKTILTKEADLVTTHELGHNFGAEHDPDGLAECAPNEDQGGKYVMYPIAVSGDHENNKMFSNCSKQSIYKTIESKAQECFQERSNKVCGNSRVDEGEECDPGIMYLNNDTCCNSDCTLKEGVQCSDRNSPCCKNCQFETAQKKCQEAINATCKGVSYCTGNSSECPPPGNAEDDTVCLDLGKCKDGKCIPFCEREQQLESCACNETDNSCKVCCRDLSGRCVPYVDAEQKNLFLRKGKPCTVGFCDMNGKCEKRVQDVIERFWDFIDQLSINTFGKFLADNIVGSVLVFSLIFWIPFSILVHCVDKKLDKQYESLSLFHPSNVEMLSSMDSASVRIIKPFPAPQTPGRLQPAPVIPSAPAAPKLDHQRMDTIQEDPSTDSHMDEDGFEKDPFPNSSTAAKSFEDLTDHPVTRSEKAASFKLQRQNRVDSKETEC

For `Cc1ccc2c(c1)nc1n2CCN(S(=O)(=O)N[C@@]2(C(=O)O)[C@H](C)[C@@H]2c2ccccc2)C1`, the pIC50 (usually the IC50 on a negative log10 scale, so that one unit is a factor of ten) in experiment [1] was 6.05; in experiment [2], 6.49; in experiment [3], less than 5.00; on Interstitial collagenase, less than 5.00.
Regarding `C[C@@H]1[C@H](c2ccccc2)[C@]1(NS(=O)(=O)c1cc2nc3cc(Cl)ccn3c2s1)C(=O)O`, the pIC50 in experiment [1] was 7.00; in experiment [2], 7.64; in experiment [3], less than 5.00; at Interstitial collagenase, 5.82.
For `C[C@@H]1[C@H](c2ccccc2)[C@]1(NS(=O)(=O)N1Cc2nc3cc(Cl)ccn3c2C1)C(=O)O`, in that order: 6.55, 7.18, less than 5.00 and 5.43.
Turning to `C[C@@H]1[C@H](c2ccccc2)[C@]1(NS(=O)(=O)N1CCn2c(nc3cc(F)ccc32)C1)C(=O)O`, the pIC50 was 5.96 in experiment [1], 7.70 in experiment [2], less than 5.00 in experiment [3] and less than 5.00 on Interstitial collagenase.
For `C[C@@H]1[C@](C)(c2ccccc2)[C@]1(NS(=O)(=O)N1CCc2c(nn3cc(F)ccc23)C1)C(=O)O`, the pIC50 was 5.68 in experiment [1], 8.00 in experiment [2], less than 5.00 in experiment [3] and less than 5.00 at Interstitial collagenase.
As to `CCC1CN(S(=O)(=O)N[C@@]2(C(=O)O)[C@H](C)[C@@H]2c2ccccc2)CCN1c1ccc(Cl)cc1` (mixture of isomers), the pIC50 in experiment [1] is less than 5.00; in experiment [2] it was 6.39.
Take `C[C@@H]1[C@H](c2ccccc2)[C@]1(NS(=O)(=O)N1CCN(c2ccc(Cl)cc2)C(C)(C)C1)C(=O)O`: the pIC50 in experiment [1] was 5.54; in experiment [2], 6.48.
As for `C[C@@H]1[C@H](c2ccccc2)[C@]1(NS(=O)(=O)N1CCn2c(nc3cc(C#N)ccc32)C1)C(=O)O`, the pIC50 in experiment [1] was 5.31; in experiment [2], 6.60; in experiment [3], less than 5.00; on Interstitial collagenase, less than 5.00.
Take `C[C@@H]1[C@H](c2ccccc2)[C@]1(NS(=O)(=O)N1CCc2c(nc3cc(F)ccn23)C1)C(=O)O`: the pIC50 was 5.68 in experiment [1], 7.77 in experiment [2], 5.20 in experiment [3] and less than 5.00 at Interstitial collagenase.
Regarding `C[C@@H]1[C@H](c2ccccc2)[C@]1(NS(=O)(=O)N1CCN(c2ccc(Cl)cc2)C(CO)C1)C(=O)O` (mixture of isomers), the pIC50 in experiment [1] is 5.21; in experiment [2], 6.64.
Take `C[C@@H]1[C@H](c2ccccc2)[C@]1(NS(=O)(=O)N1CCc2c(nc3cc(Cl)ccn23)C1)C(=O)O`: the pIC50 in experiment [1] is 6.57; in experiment [2] it was 7.68; in experiment [3], less than 5.00; at Interstitial collagenase, less than 5.00.
As to `C[C@@H]1[C@H](c2ccccc2)[C@]1(NS(=O)(=O)N1CCc2c([nH]c3cc(F)ccc23)C1)C(=O)O`, the pIC50 is 7.01 in experiment [1], 7.42 in experiment [2], less than 5.00 in experiment [3] and 5.64 at Interstitial collagenase.
For `C[C@@H]1[C@H](c2ccccc2)[C@]1(NS(=O)(=O)N1CC=C(c2ccc(Cl)cc2)CC1)C(=O)O`, in that order: 6.52, 7.21, less than 5.00 and less than 5.00.
For `C[C@@H]1CN(S(=O)(=O)N[C@@]2(C(=O)O)[C@H](C)[C@@H]2c2ccccc2)CCN1c1ccc(C#N)s1`, in that order: 5.22, 7.48, less than 5.00 and less than 5.00.
The corresponding values for `C[C@@H]1[C@H](c2ccccc2)[C@]1(NS(=O)(=O)N1CCn2c(nc3ccc(F)cc32)C1)C(=O)O` are 6.62, 7.00, less than 5.00 and less than 5.00.
Take `C[C@@H]1[C@H](c2ccccc2)[C@]1(NS(=O)(=O)N1CCn2c(nc3cc(Cl)ccc32)C1)C(=O)O`: the pIC50 is 6.21 in experiment [1], 7.22 in experiment [2], less than 5.00 in experiment [3] and less than 5.00 at Interstitial collagenase.
As to `C[C@@H]1[C@H](c2ccccc2)[C@]1(NS(=O)(=O)c1cc2[nH]c3ccc(F)cc3c2s1)C(=O)O`, the pIC50 in experiment [1] was 7.60; in experiment [2], 8.00; in experiment [3], 5.72; at Interstitial collagenase, 5.89.
The corresponding values for `COc1cnn(-c2ccc(S(=O)(=O)N[C@@]3(C(=O)O)[C@H](C)[C@@H]3c3ccccc3)s2)c1` are 8.89, 7.77, 5.80 and 7.48.
For `Cc1cnn(-c2ccc(S(=O)(=O)N[C@@]3(C(=O)O)[C@H](C)[C@@H]3c3ccccc3)s2)c1`, in that order: 8.92, 7.72, less than 5.00 and greater than 6.52.
The corresponding values for `C[C@@H]1[C@H](c2ccccc2)[C@]1(NS(=O)(=O)N1CCN(c2ccc(Cl)cc2)CC1)C(=O)O` are 6.35, 7.06, less than 5.00 and less than 5.00.
For the compound `C[C@@H]1[C@H](c2ccccc2)[C@]1(NS(=O)(=O)N1CCc2c(nn3cc(F)ccc23)C1)C(=O)O`, the pIC50 in experiment [1] was 6.85; in experiment [2], 8.07; in experiment [3], less than 5.00; at Interstitial collagenase it was 5.38.
For `C[C@@H]1[C@H](c2ccccc2)[C@]1(NS(=O)(=O)N1CCn2c(cc3cc(Cl)sc32)C1)C(=O)O`, in that order: 5.64, 6.96, less than 5.00 and less than 5.00.
For `C[C@@H]1[C@H](c2ccccc2)[C@]1(NS(=O)(=O)c1cc2[nH]c3cc(Cl)ccc3c2s1)C(=O)O`, in that order: 7.77, 8.54, 5.42 and 6.00.
For `COc1ccc2c(c1)nc1n2CCN(S(=O)(=O)N[C@@]2(C(=O)O)[C@H](C)[C@@H]2c2ccccc2)C1`, in that order: 5.37, 6.48, less than 5.00 and less than 5.00.
Take `COCc1cc(N2CCN(S(=O)(=O)N[C@@]3(C(=O)O)[C@H](C)[C@@H]3c3ccccc3)C[C@H]2C)no1`: the pIC50 in experiment [1] was 5.85; in experiment [2], 7.17; in experiment [3], less than 5.00; on Interstitial collagenase, less than 5.00.
As to `C[C@@H]1CN(S(=O)(=O)N[C@@]2(C(=O)O)[C@H](C)[C@@H]2c2ccccc2)CCN1c1ccc(C2CC2)cc1`, the figures for the pIC50 (in experiment [1]; in experiment [2]; at Interstitial collagenase) were 5.85, 6.57 and less than 5.00, respectively.
In the case of `C[C@@H]1CN(S(=O)(=O)N[C@@]2(C(=O)O)[C@H](C)[C@@H]2c2ccccc2)CCN1c1cc(C(C)(F)F)on1`, the pIC50 was 5.96 in experiment [1], 6.89 in experiment [2], less than 5.00 in experiment [3] and 5.59 on Interstitial collagenase.
On to `C[C@@H]1[C@H](c2ccccc2)[C@]1(NS(=O)(=O)c1ccc(-c2ccc(Cl)cc2)s1)C(=O)O`, for which the pIC50 is 7.72 in experiment [1], 5.57 in experiment [3] and 5.40 at Interstitial collagenase.
Regarding `Cc1cc(S(=O)(=O)N[C@@]2(C(=O)O)[C@H](C)[C@@H]2c2ccccc2)sc1-n1cc(Cl)cn1`, in experiment [2], the pIC50 is less than 6.00.
